Data from ChEMBL document CHEMBL1255465, “Persistence of uropathogenic Escherichia coli in the face of multiple antibiotics” (Antimicrob Agents Chemother, 2010).
Calls of active or inactive are those of the source. No cut-off for these calls is given here.

How the values were obtained:
[1] = Drug level in Escherichia coli UTI89-infected CBA/J mouse urine at 1 mg/kg, po after 2 hrs; format: ADME, organism-based; design: dose 1 mg/kg, route oral; details: in vivo
Outline: (§1)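 Urine collected by gentle bladder pressure 2 h after oral dosing of UTI89-infected CBA/J mice. 10 μl spotted on 7-mm filter discs, placed on fresh UTI89 lawns on LB agar. Clearance diameter measured after 24 h at 37°C. Urine drug level calculated from standard curves of discs holding known antibiotic concentrations.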

Escherichia coli [2] = experiment: Antibacterial activity against uropathogenic Escherichia coli UTI89 infected in CBA/J mouse assessed as decrease in bacterial invasion into layers of urothelium at 1 mg/kg, po administered on day 3 postinfection daily for 3 days measured on day 9 post-inoculation in presence of Triton X-100; format: functional, organism-based; design: dose 1 mg/kg
5637 [3] = experiment: Cytotoxicity against human 5637 cells assessed as mild induction of cell death by LDH release assay; format: cell-based
Escherichia coli [4] = experiment: Antibacterial activity against uropathogenic Escherichia coli UTI89 infected in CBA/J mouse assessed as decrease in bacterial invasion into layers of urothelium at 1 mg/kg, po administered on day 3 postinfection daily for 3 days measured on day 9 post-inoculation; format: functional, organism-based; design: dose 1 mg/kg
Escherichia coli [5] = experiment: Antibacterial activity against uropathogenic Escherichia coli UTI89 infected in human 5637 cells assessed as decrease in intracellular bacterial level at 700 to 1000 ug/ml after 12 hrs by serial dilution method; format: functional, organism-based
Outline: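 Confluent 5637 monolayers in triplicate infected with UTI89 (24-h static LB culture, type 1 pili) at MOI ~15 and spun 600 × g for 5 min. After 2 h: gentamicin 100 μg/ml for 2 h, then 10 μg/ml for 14 h. Then 12 h with drug at two concentrations. Cells lysed in 0.4% Triton X-100 and plated on LB agar. Titers expressed relative to 800 μg/ml gentamicin. ≥3 independent assays.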

Escherichia coli [6] = experiment: Antibacterial activity against uropathogenic Escherichia coli UTI89 isolated from urine samples of infected CBA/J mouse after 24 hrs by disk diffusion assay; format: functional, organism-based; outline: as §1
5637 [7] = experiment: Cytotoxicity against human 5637 cells assessed as mild induction of cell death by trypan blue exclusion assay; format: cell-based
Outline: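 Integrity of 5637 cells after drug treatment assessed by 0.4% trypan blue exclusion, following a standard protocol.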

Escherichia coli [8] = experiment: Antibacterial activity against uropathogenic Escherichia coli UTI89 infected in CBA/J mouse assessed as decrease in bacterial load in bladder at 1 mg/kg, po administered on day 3 postinfection daily for 3 days measured on day 9 post-inoculation; format: functional, organism-based; design: dose 1 mg/kg; details: Urinary bladder
Outline: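 Female CBA/J mice, 7–8 weeks old, inoculated transurethrally with ~10^7 CFU UTI89 (24-h static LB culture) in 50 μl PBS. From day 3, one oral gavage daily for 3 days, 50 μl; controls given water. On day 9, bladders homogenized in PBS with 0.025% Triton X-100 and plated on LB agar for CFU. 11 mice from two experiments; Mann-Whitney U test.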

Escherichia coli [9] = experiment: Antibacterial activity against uropathogenic Escherichia coli UTI89 assessed as inhibition of biofilm formation after 24 hrs by microtiterplate-based assay; format: functional, organism-based
Outline: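 Biofilms of UTI89 formed for 48 h at 37°C without shaking in M9 (1:100 inoculum, triplicate wells). Fresh M9 ± drug (higher of two tested concentrations) then added for 24 h. Biomass stained with 0.1% crystal violet, solubilized in DMSO, read at A562, and expressed relative to untreated controls. Three independent experiments.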

Escherichia coli [10] = experiment: Antibacterial activity against uropathogenic Escherichia coli UTI89 assessed as degradation of preexisting biofilm after 24 hrs by microscopy; format: functional, organism-based
Outline: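 UTI89 diluted 1:100 into M9 medium and grown statically 48 h at 37°C in microtiter wells. Nonadherent cells removed, fresh M9 ± drug added for 24 h, using the higher of two tested concentrations. Viable bacteria in biofilms visualized by Live/Dead BacLight staining and microscopy.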

Drug uptake [1]: 4 µg/mL
Structure (SMILES): C[C@@H]1O[C@@H]1P(=O)(O)O [FOSFOMYCIN]
inhibition (Escherichia coli [2]): Active
Activity 5637 [3]: Toxic
inhibition (Escherichia coli [4]): inactive
inhibition (Escherichia coli [5]): Active
Activity (Escherichia coli [6]): Active
Activity 5637 [7]: Toxic
inhibition (Escherichia coli [8]): inactive
Biofilm inhibition activity (Escherichia coli [9]): Active
Activity (Escherichia coli [10]): Active
